Measurements published in ChEMBL document CHEMBL4052710 (Bioorg Med Chem Lett, 2017).
pIC50: −log10 of the molar value. The source made the active and inactive calls. No cut-off for these calls is given here.

How the values were obtained:
[1] = system: T47D; test: Induction of apoptosis in human T47D cells assessed as late apoptotic cells level at 5 uM incubated for 48 hrs by annexin V-FITC and propidium iodide staining based flow cytometry (reference value: 0.48%); assay type: functional
[2] = system: T47D; test: Induction of cell cycle arrest in human T47D cells assessed as increase in G0/G1 phase accumulation incubated for 24 hrs by flow cytometry; assay type: functional, cell-based
[3] = system: T47D; test: Induction of apoptosis in human T47D cells assessed as viable cells level at 5 uM incubated for 48 hrs by annexin V-FITC and propidium iodide staining based flow cytometry (reference value: 96%); assay type: functional
[4] = system: MCF7; test: Growth inhibition of human MCF7 cells incubated for 72 hrs by CCK8 assay; assay type: functional, cell-based; settings: MCF7, 72 h
[5] = system: A549; test: Growth inhibition of human A549 cells incubated for 72 hrs by CCK8 assay; assay type: functional, cell-based; settings: A549, 72 h
[6] = system: NCI-H460; test: Growth inhibition of human H460 cells incubated for 72 hrs by CCK8 assay; assay type: functional, cell-based; settings: NCI-H460, 72 h
[7] = system: T47D; test: Induction of apoptosis in human T47D cells assessed as necrotic cells level at 5 uM incubated for 48 hrs by annexin V-FITC and propidium iodide staining based flow cytometry (reference value: 2.79%); assay type: functional
[8] = system: NCI-H1299; test: Growth inhibition of human H1299 cells incubated for 72 hrs by CCK8 assay; assay type: functional, cell-based; settings: NCI-H1299, 72 h
[9] = system: T47D; test: Induction of apoptosis in human T47D cells assessed as early apoptotic cells level at 5 uM incubated for 48 hrs by annexin V-FITC and propidium iodide staining based flow cytometry (reference value: 0.75%); assay type: functional
[10] = system: T47D; test: Growth inhibition of human T47D cells incubated for 72 hrs by CCK8 assay; assay type: functional, cell-based
[11] = system: A549; test: Growth inhibition of human A549 cells incubated for 72 hrs at 1 uM by CCK8 assay; assay type: functional; settings: A549, 72 h, read-out: GI
In short: (§1)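 CCK8 viability assay on a panel of human cancer cell lines, with an initial screen at fixed concentrations of 1 µM and 10 µM.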

[12] = system: NCI-H1299; test: Growth inhibition of human H1299 cells incubated for 72 hrs at 1 uM by CCK8 assay; assay type: functional; settings: NCI-H1299, 72 h, read-out: GI; in short: as §1
[13] = system: NCI-H460; test: Growth inhibition of human H460 cells incubated for 72 hrs at 10 uM by CCK8 assay; assay type: functional; settings: NCI-H460, 72 h, read-out: GI; in short: as §1
[14] = system: SiHa; test: Growth inhibition of human SiHa cells incubated for 72 hrs at 10 uM by CCK8 assay; assay type: functional; settings: read-out: GI; in short: as §1
[15] = target: Vascular endothelial growth factor receptor 2 (Homo sapiens, UniProt P35968); test: Inhibition of human VEGFR2 at 1 uM by enzymatic radiometric assay
[16] = system: T47D; test: Growth inhibition of human T47D cells incubated for 72 hrs at 1 uM by CCK8 assay; assay type: functional; settings: read-out: GI; in short: as §1
[17] = target: CDK4/Cyclin D3 (Homo sapiens) (UniProt P11802+P30281); test: Inhibition of human CDK4/CyclinD3 at 1 uM by enzymatic radiometric assay; assay type: protein-complex assay
In short: (§2)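 Kinase panel run through the Eurofins KinaseProfiler, with compound at a fixed 1 µM. Values are means of two independent experiments.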

[18] = system: OVCAR-5; test: Growth inhibition of human OVCAR5 cells incubated for 72 hrs at 10 uM by CCK8 assay; assay type: functional; settings: OVCAR-5, 72 h, read-out: GI; in short: as §1
[19] = system: NCI-H1299; test: Growth inhibition of human H1299 cells incubated for 72 hrs at 10 uM by CCK8 assay; assay type: functional; settings: NCI-H1299, 72 h, read-out: GI; in short: as §1
[20] = system: SiHa; test: Growth inhibition of human SiHa cells incubated for 72 hrs at 1 uM by CCK8 assay; assay type: functional; settings: read-out: GI; in short: as §1
[21] = system: HeLa; test: Growth inhibition of human HeLa cells incubated for 72 hrs at 1 uM by CCK8 assay; assay type: functional; settings: read-out: GI; in short: as §1
[22] = system: A549; test: Growth inhibition of human A549 cells incubated for 72 hrs at 10 uM by CCK8 assay; assay type: functional; settings: A549, 72 h, read-out: GI; in short: as §1
[23] = system: HeLa; test: Growth inhibition of human HeLa cells incubated for 72 hrs at 10 uM by CCK8 assay; assay type: functional; settings: read-out: GI; in short: as §1
[24] = system: NCI-H460; test: Growth inhibition of human H460 cells incubated for 72 hrs at 1 uM by CCK8 assay; assay type: functional; settings: NCI-H460, 72 h, read-out: GI; in short: as §1
[25] = system: T47D; test: Growth inhibition of human T47D cells incubated for 72 hrs at 10 uM by CCK8 assay; assay type: functional; settings: read-out: GI; in short: as §1
[26] = system: OVCAR-5; test: Growth inhibition of human OVCAR5 cells incubated for 72 hrs at 1 uM by CCK8 assay; assay type: functional; settings: OVCAR-5, 72 h, read-out: GI; in short: as §1
[27] = target: T1, Cyclin-dependent kinase 5/CDK5 activator 1 (Homo sapiens) (UniProt Q00535+Q15078); test: Inhibition of human CDK5/p25 at 1 uM by enzymatic radiometric assay; assay type: protein-complex assay
[28] = target: CDK2/Cyclin A2 (Homo sapiens) (UniProt P24941+P20248); test: Inhibition of human CDK2/CyclinA at 1 uM by enzymatic radiometric assay; assay type: protein-complex assay; in short: as §2
[29] = target: CDK6/cyclin D3 (Homo sapiens) (UniProt P30281+Q00534); test: Inhibition of human CDK6/CyclinD3 at 1 uM by enzymatic radiometric assay; assay type: protein-complex assay
[30] = target: T1, Cyclin-dependent kinase 5/CDK5 activator 1 (Homo sapiens); test: Inhibition of human CDK5/p35 at 1 uM by enzymatic radiometric assay; assay type: protein-complex assay
[31] = target: CDK12/Cyclin K (Homo sapiens) (UniProt O75909+Q9NYV4); test: Inhibition of human CDK12/CyclinK at 1 uM by enzymatic radiometric assay; assay type: protein-complex assay; in short: as §2
[32] = target: CDK9/cyclin T1 (Homo sapiens) (UniProt O60563+P50750); test: Inhibition of human CDK9/CyclinT1 at 1 uM by enzymatic radiometric assay; assay type: protein-complex assay
[33] = target: Cyclin-dependent kinase 2/cyclin E1 (Homo sapiens) (UniProt P24864+P24941); test: Inhibition of human CDK2/CyclinE at 1 uM by enzymatic radiometric assay; assay type: protein-complex assay; in short: as §2
[34] = target: CDK7/Cyclin H/MNAT1 (Homo sapiens) (UniProt P51946+P50613+P51948); test: Inhibition of human CDK7/CyclinH/MAT1 at 1 uM by enzymatic radiometric assay; assay type: protein-complex assay
[35] = target: CDK18/Cyclin Y (Homo sapiens) (UniProt Q07002+Q8ND76); test: Inhibition of human CDK18/CyclinY at 1 uM by enzymatic radiometric assay; assay type: protein-complex assay; in short: as §2
[36] = target: CDK3/Cyclin E (Homo sapiens) (UniProt P24864+Q00526); test: Inhibition of human CDK3/CyclinE at 1 uM by enzymatic radiometric assay; assay type: protein-complex assay; in short: as §2
[37] = target: Cyclin-dependent kinase 1/cyclin B1 (Homo sapiens) (UniProt P06493+P14635); test: Inhibition of human CDK1/CyclinB at 1 uM by enzymatic radiometric assay; assay type: protein-complex assay; in short: as §2
Cyclin-dependent kinase 1/cyclin B1 (Homo sapiens), sequence (P06493 whole entry, looked up): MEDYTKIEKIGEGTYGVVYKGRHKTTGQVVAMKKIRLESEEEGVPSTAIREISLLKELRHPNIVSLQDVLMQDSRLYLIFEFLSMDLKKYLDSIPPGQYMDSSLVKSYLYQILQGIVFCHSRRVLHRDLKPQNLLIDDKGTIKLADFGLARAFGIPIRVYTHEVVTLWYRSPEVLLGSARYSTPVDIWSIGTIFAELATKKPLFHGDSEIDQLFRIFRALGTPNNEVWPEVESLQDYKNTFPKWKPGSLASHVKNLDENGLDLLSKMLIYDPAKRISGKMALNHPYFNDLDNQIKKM
Cyclin-dependent kinase 1/cyclin B1 (Homo sapiens), sequence (P14635 whole entry, looked up): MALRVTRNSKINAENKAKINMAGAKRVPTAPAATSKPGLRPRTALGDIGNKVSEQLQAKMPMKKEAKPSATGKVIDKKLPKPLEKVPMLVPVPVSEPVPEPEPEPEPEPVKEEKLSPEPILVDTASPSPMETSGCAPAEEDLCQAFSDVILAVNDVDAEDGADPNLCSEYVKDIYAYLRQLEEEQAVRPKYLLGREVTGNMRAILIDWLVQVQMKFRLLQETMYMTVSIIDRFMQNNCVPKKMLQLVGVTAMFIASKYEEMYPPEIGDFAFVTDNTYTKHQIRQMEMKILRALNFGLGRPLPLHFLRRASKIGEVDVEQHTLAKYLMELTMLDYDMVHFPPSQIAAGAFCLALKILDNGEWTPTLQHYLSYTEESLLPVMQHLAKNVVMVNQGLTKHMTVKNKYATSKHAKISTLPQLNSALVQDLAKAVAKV

T1 sequence (Q00535 whole entry): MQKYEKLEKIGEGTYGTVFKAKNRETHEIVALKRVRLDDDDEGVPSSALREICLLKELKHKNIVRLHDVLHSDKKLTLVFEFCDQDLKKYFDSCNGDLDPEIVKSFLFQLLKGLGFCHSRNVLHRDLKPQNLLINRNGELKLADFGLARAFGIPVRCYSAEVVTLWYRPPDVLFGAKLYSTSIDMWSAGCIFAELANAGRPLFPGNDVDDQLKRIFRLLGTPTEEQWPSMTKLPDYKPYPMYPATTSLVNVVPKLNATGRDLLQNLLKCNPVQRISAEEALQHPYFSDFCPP
T1 sequence (Q15078 99-307 partner limits assumed): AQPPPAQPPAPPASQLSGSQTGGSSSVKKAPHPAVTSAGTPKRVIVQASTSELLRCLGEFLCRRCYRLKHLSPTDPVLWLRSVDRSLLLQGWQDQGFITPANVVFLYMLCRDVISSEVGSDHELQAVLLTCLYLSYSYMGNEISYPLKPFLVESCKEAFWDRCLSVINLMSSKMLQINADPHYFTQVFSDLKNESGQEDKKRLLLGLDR
Vascular endothelial growth factor receptor 2, sequence (P35968 whole entry): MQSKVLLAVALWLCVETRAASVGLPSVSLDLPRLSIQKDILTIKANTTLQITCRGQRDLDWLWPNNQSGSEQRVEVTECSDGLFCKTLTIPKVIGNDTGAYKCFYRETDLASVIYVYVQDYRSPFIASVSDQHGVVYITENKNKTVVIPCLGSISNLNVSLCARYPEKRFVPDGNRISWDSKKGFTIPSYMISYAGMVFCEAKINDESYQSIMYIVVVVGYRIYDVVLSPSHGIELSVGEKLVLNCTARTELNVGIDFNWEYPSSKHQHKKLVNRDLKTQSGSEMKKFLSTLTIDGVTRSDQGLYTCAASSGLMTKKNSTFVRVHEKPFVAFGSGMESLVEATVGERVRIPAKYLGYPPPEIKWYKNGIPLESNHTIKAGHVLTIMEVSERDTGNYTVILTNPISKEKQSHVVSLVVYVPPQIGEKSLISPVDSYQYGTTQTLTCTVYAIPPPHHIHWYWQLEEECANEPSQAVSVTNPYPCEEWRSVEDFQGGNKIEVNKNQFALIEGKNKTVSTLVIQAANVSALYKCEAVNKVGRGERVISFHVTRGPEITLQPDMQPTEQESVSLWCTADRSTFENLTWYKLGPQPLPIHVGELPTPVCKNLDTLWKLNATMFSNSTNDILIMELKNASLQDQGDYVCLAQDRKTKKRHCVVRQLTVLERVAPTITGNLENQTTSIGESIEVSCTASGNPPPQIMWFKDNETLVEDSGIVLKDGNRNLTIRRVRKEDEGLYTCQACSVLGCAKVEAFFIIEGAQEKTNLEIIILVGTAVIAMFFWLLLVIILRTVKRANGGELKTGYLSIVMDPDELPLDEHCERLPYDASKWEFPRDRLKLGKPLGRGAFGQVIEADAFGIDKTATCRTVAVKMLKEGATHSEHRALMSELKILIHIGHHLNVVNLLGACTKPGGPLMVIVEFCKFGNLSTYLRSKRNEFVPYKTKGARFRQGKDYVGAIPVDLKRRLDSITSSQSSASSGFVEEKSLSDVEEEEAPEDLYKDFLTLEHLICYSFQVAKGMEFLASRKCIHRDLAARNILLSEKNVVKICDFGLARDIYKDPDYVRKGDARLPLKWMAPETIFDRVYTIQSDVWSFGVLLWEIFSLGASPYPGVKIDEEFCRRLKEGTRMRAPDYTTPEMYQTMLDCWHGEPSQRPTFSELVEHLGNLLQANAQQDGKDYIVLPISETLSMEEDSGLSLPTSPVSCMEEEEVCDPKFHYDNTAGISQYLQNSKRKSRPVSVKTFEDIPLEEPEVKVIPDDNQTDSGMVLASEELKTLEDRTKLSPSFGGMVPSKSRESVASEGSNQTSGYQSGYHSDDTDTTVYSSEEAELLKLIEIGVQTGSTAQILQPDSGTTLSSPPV
CDK3/Cyclin E (Homo sapiens), sequence (P24864 whole entry, looked up): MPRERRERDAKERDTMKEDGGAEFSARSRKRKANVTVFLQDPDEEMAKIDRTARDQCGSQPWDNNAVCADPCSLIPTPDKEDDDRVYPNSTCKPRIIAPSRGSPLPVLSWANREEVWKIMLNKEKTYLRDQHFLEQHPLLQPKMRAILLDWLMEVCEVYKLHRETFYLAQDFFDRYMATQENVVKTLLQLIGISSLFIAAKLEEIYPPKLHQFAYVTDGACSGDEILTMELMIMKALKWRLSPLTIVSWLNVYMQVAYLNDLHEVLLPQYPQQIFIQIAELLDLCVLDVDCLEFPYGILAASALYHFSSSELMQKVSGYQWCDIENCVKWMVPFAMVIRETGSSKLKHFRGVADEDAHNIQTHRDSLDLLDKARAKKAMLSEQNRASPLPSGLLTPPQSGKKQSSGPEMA
CDK3/Cyclin E (Homo sapiens), sequence (Q00526 whole entry, looked up): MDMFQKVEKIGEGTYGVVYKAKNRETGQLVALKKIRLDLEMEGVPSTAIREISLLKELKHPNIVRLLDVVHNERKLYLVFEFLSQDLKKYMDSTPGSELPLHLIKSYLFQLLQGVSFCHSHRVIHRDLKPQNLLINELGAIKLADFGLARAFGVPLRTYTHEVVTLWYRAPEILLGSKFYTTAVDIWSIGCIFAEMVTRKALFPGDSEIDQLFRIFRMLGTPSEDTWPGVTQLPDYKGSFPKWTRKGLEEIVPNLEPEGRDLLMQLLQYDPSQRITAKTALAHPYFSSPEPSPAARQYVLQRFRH

pIC50 [4] | pIC50 [5] | pIC50 [6] | pIC50 [8] | inhibition [15] | inhibition [17] | SMILES | inhibition of growth at 1 µM [11] | inhibition of growth at 1 µM [12] | inhibition of growth at 10 µM [13] | inhibition of growth at 10 µM [14] | inhibition of growth at 1 µM [16] | inhibition of growth at 10 µM [18] | inhibition of growth at 10 µM [19] | inhibition of growth at 1 µM [20] | inhibition of growth at 1 µM [21] | inhibition of growth at 10 µM [22] | inhibition of growth at 10 µM [23] | inhibition of growth at 1 µM [24] | inhibition of growth at 10 µM [25] | inhibition of growth at 1 µM [26] | further results
< 5.00 | < 5.00 | < 5.00 | 5.12 |  |  | CN(C)C(=O)c1cc2cnc(Nc3ccc(N4CCNCC4)cn3)nc2n1C1CCCC1 [RIBOCICLIB] |  |  |  |  |  |  |  |  |  |  |  |  |  |  | Activity [1]: 2.91%; Activity [2]: Active; Activity [3]: 94.8%; Activity [7]: 1.94%; Activity [9]: 0.34%
5.54 | 5.35 | 5.25 | 5.72 |  |  | COc1cc2nccc(Oc3ccc(NC(=O)C4(C(=O)Nc5ccc(F)cc5)CC4)cc3)c2cc1OC [CABOZANTINIB] |  |  |  |  |  |  |  |  |  |  |  |  |  |  | pIC50 [10]: 5.35
 |  |  |  | 4% | 24% | CN(C)C(=O)c1cc2cnc(Nc3ccc(NC(=O)C4(C(=O)Nc5ccc(Cl)c(C(F)(F)F)c5)CC4)cc3)nc2n1C1CCCC1 | 1.1% | 39.5% | 91.9% | 61.1% | 6.9% | 48% | 90.4% | -11.2% | 16.5% | 88.1% | 55.6% | 2.1% | 55.8% | -2.4% | 
 |  |  |  |  |  | Nc1ccc(NC(=O)C2(C(=O)Nc3ccc(F)cc3)CC2)cc1F | 16.3% | 46.2% | 62.9% | 36% | 5.6% | 9.7% | 59.2% | 21.7% | 14% | 14.6% | 71.8% | 26.7% | 30.4% | 6.7% | 
 |  |  |  | 36% | 95% | CN(C)C(=O)c1cc2cnc(Nc3ccc(NC(=O)C4(C(=O)Nc5ccc(O)cc5)CC4)cc3)nc2n1C1CCCC1 | 93.6% | 87.4% | 104% | 94.3% | 91.5% | 90.9% | 89.7% | 69.5% | 62.3% | 94.4% | 99.9% | 90.4% | 95.8% | 80.7% | inhibition [27]: 94%; inhibition [28]: 90%; inhibition [29]: 86%; inhibition [30]: 88%; inhibition [31]: 23%; inhibition [32]: 26%; inhibition [33]: 88%; inhibition [34]: -9%; inhibition [35]: 0%; inhibition [36]: 89%; inhibition [37]: 90%
